Measured values pooled from the literature.
Compare with care: the assays were run in different laboratories.
Target: Activated CDC42 kinase 1 (TNK2, Homo sapiens, UniProt Q07912)

Cn1nc(C(F)(F)F)cc1-c1cnc(N2CCc3cc(S(=O)(=O)Nc4c(F)cc(Cl)cc4F)cc(N4CCCC4=O)c32)nc1
remaining binding (cell-free assay, competition with immobilised ligand; 1 µM): 100%

COc1cnc(Nc2cccc(S(N)(=O)=O)c2)nc1N1CCN(c2ccccc2)CC1
remaining binding (binding, competition with immobilised ligand; 1 µM): 97%

CCS(=O)(=O)c1cc2cc(C[C@](O)(CC(C)(C)c3ccc(F)cc3C(N)=O)C(F)(F)F)[nH]c2cn1
remaining binding (cell-free assay, competition with immobilised ligand; 1 µM): 100%

Cc1cnc(Nc2ccc(C(=O)N3CCC(N4CCCC4)CC3)cc2)nc1-c1cc2ccccc2s1
remaining binding (binding, competition with immobilised ligand; 1 µM): 10%

N[C@H]1CCN(c2nccc(-c3cnn4ncccc34)n2)C1
remaining binding (binding; 1 µM): 77%

COC(=O)Nc1nc2cc(C(=O)c3ccccc3)ccc2[nH]1
remaining binding (cell-free assay, competition with immobilised ligand; 0.1 µM): 100%

CN(C)c1nccc(-c2cnc3ncccn23)n1
remaining binding (binding; 1 µM): 99%

FC(F)(F)Oc1cccc(-c2cnc3ccc(-c4ccncc4)nn23)c1
remaining binding (binding, competition with immobilised ligand; 5 µM): 79%

c1ccc(N2CCN(Cc3nc4ccccc4[nH]3)CC2)nc1
remaining binding (binding, competition with immobilised ligand; 1 µM): 100%

COc1cnc(Nc2cccc(S(N)(=O)=O)c2)nc1N1CCN(c2ccccc2)C(=O)C1
remaining binding (binding, competition with immobilised ligand; 1 µM): 100%

O=C(Nc1c[nH]nc1C(=O)NC1CCNCC1)c1cc(F)cc(F)c1
remaining binding (binding, competition with immobilised ligand; 1 µM): 100%

COc1ccnn2ncc(-c3ccnc(N(C)C)n3)c12
remaining binding (binding; 1 µM): 100%

CNC(=O)c1cc(Oc2ccc(NC(=O)Nc3ccc(Cl)c(C(F)(F)F)c3)cc2)ccn1
remaining binding (cell-free assay, competition with immobilised ligand; 10 µM): 89%

COc1ncc2cc3ccccc3nc2c1C#N
remaining binding (cell-free assay, competition with immobilised ligand; 5 µM): 95%

CC1CCCN1c1nccc(-c2cnn3ncccc23)n1 (centres unmarked)
remaining binding (binding; 1 µM): 85%

O=C(NC[C@@H]1[C@H]2CN(C(=O)OCc3cc(C(F)(F)F)cc(C(F)(F)F)c3)C[C@@H]12)c1ccc2[nH]nnc2c1
remaining binding (cell-free assay, competition with immobilised ligand; 1 µM): 100%

COc1cc2ncnc(Nc3ccc(F)c(Cl)c3)c2cc1OCCCN1CCOCC1
remaining binding (cell-free assay, competition with immobilised ligand; 10 µM): 77%

COc1cc(-c2cn(C3CCc4c(F)cccc4N(CC(F)(F)F)C3=O)nn2)ccc1-n1cnc(C)c1 (centres unmarked)
remaining binding (cell-free assay, competition with immobilised ligand; 1 µM): 100%

F[C@@H]1CCN(c2nccc(-c3cnn4ncccc34)n2)C1
remaining binding (binding; 1 µM): 79%

CS(=O)(=O)CCNCc1ccc(-c2ccc3ncnc(Nc4ccc(OCc5cccc(F)c5)c(Cl)c4)c3c2)o1
remaining binding (cell-free assay, competition with immobilised ligand; 0.1 µM): 100%

O=C(NS(=O)(=O)c1ccc(NCC2CCOCC2)c([N+](=O)[O-])c1)c1ccc(N2CCN(Cc3ccc(C(F)(F)F)cc3-c3ccc(Cl)cc3)CC2)cc1Oc1cnc2[nH]ccc2c1
remaining binding (cell-free assay, competition with immobilised ligand; 1 µM): 100%

O=C(c1ccc(Nc2ncc(Cl)c(-c3cc4ccccc4s3)n2)cc1)N1CCC(N2CCCC2)CC1
remaining binding (binding, competition with immobilised ligand; 1 µM): 54%

c1cnn2ncc(-c3ccnc(N4CCC45COC5)n3)c2c1
remaining binding (binding; 1 µM): 74%

Cc1c(-c2ccccc2)oc2c(C(=O)OCCN3CCCCC3)cccc2c1=O
remaining binding (cell-free assay, competition with immobilised ligand; 0.1 µM): 100%

C[C@H]1CCN(c2nccc(-c3cnn4ncccc34)n2)C1
remaining binding (binding; 1 µM): 100%

CCC(=O)N[C@H]1CC[C@@H](C(=O)N(C)c2ccc(-c3nc4ccccc4o3)cc2)C1
remaining binding (cell-free assay, competition with immobilised ligand; 1 µM): 84%

CN1CC[C@H](c2c(O)cc(O)c3c(=O)cc(-c4ccccc4Cl)oc23)[C@H](O)C1
remaining binding (cell-free assay, competition with immobilised ligand; 0.1 µM): 100%

Cc1cc(C)c(-n2ccn3nc(-c4cccnc4)cc23)cc1NC(=O)c1cc(C#N)cc(S(F)(F)(F)(F)F)c1
remaining binding (cell-free assay, competition with immobilised ligand; 0.1 µM): 83.6%

CCN(CC)Cc1cc(Nc2ccnc3cc(Cl)ccc23)ccc1O
remaining binding (cell-free assay, competition with immobilised ligand; 10 µM): 100%

O=C(c1ccc(Nc2nccc(-c3cc4ccccc4s3)n2)cc1)N1CCC(N2CCCC2)CC1
remaining binding (binding, competition with immobilised ligand; 1 µM): 62%

Cc1nc(Nc2ncc(C(=O)Nc3c(C)cccc3Cl)s2)cc(N2CCN(CCO)CC2)n1
remaining binding (cell-free assay, competition with immobilised ligand; 10 µM): 0%

C[C@@H](c1ccc(-n2cnc3c(N)ncnc32)cc1)N1CCc2nn(C)c(Cc3ccccc3)c2C1=O
remaining binding (binding, competition with immobilised ligand; 0.1 µM): 82%
